The results in this text go back to ChEMBL document CHEMBL2046312, “Synthesis and biological activity of potent HIV-1 protease inhibitors based on Phe-Pro dihydroxyethylene isosteres” (J Med Chem, 2012).

The target in data set [1] is T1, Protease (Human immunodeficiency virus 1, UniProt Q9YQ12). Kind of data set: Inhibition of Human immunodeficiency virus 1 protease using Abz-Thr-Ile-Nle-Phe(p-NO2)-Gln-Arg-NH2 as substrate by fluorescence analysis. The gist of the method: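 Recombinant wild-type HIV-1 PR with fluorogenic substrate Abz-NF*-6, run at pH 5.5. […] 1.2 nM PR needed to detect activity. Active enzyme concentration set by titration with ritonavir and nelfinavir. The IC50 measurability limit is one-half of the active enzyme concentration.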

Data set [2] deals with Human immunodeficiency virus 1. The data set is described as follows: Antiviral activity against Human immunodeficiency virus 1 3B infected in human MT2 cells assessed as survival of virus infected cells at 0.001 nM after 72 to 96 hrs by MTT assay. It is filed as functional. Summed up:
(§1)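 HIV-1 IIIB from supernatants of chronically infected H9/HTLV IIIB cells; stock characterized by p24, RT activity and infectivity (2 × 10⁶ infectious virions/mL). MT-2 cells in RPMI 1640 + 10% FCS, infected at MOI 0,1 and incubated with inhibitor for 72−96 h. Microtiter infection assay, MTT uptake read at 540 nm, expressed as % survival of virus-infected cells.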

Data set [3] relates to Human immunodeficiency virus 1. The data set is described as follows: Antiviral activity against Human immunodeficiency virus 1 3B infected in human MT2 cells assessed as inhibition of reverse transcriptase activity at 0.0001 nM after 72 to 96 hrs by MTT assay relative to untreated control. It is filed as functional. Also noted: scale not given: the % may be the effect or the level left.

Data set [4] relates to Human immunodeficiency virus 1. The data set is described as follows: Antiviral activity against Human immunodeficiency virus 1 3B infected in human MT2 cells assessed as inhibition of reverse transcriptase activity at 0.000001 nM after 72 to 96 hrs by MTT assay relative to untreated control. It is filed as functional. Also noted: scale not given: the % may be the effect or the level left.

Data set [5] concerns Human immunodeficiency virus 1. The data set is described as follows: Antiviral activity against Human immunodeficiency virus 1 3B infected in human MT2 cells assessed as inhibition of reverse transcriptase activity at 0.001 nM after 72 to 96 hrs by MTT assay relative to untreated control. It is filed as functional. Further details: scale not given: the % may be the effect or the level left; call rule not given here.

Data set [6] concerns Human immunodeficiency virus 1. Kind of data set: Antiviral activity against Human immunodeficiency virus 1 3B infected in human MT2 cells assessed as inhibition of reverse transcriptase activity at 0.0000001 nM after 72 to 96 hrs by MTT assay relative to untreated control. Further details: scale not given: the % may be the effect or the level left. It is filed as functional.

In data set [7] the test system is Human immunodeficiency virus 1. Kind of data set: Antiviral activity against Human immunodeficiency virus 1 3B infected in human MT2 cells assessed as survival of virus infected cells at 0.000001 nM after 72 to 96 hrs by MTT assay. It is filed as functional. Summed up: as §1
The target of data set [8] is T1, Protease. Kind of data set: Inhibition of HIV1 3B protease activity in human H9 cells using Abz-Thr-Ile-Nle-Phe(p-NO2)-Gln-Arg-NH2 as substrate after 40 mins by spectrophotometric analysis. It is filed as cell-based.
In data set [9] the test system is Human immunodeficiency virus 1. Kind of data set: Antiviral activity against Human immunodeficiency virus 1 3B infected in human MT2 cells assessed as survival of virus infected cells at 0.0000001 nM after 72 to 96 hrs by MTT assay. It is filed as functional. Summed up: as §1
Data set [10] can be described thus: (§2) Cytotoxicity against human MT2 cells after 72 hrs by MTT assay. It is filed as cell-based. The conditions noted are these: MT2 cells. Summed up: (§3)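 MT-2 cells grown in RPMI 1640 with 10% fetal calf serum and exposed to inhibitor for 72 or 96 h. MTT uptake read-out. CC50 is derived from % cell survival. MNC is the highest concentration that alters neither monolayer morphology nor survival rate. Six to eight parallels per experiment, each experiment run in triplicate.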

Data set [11] concerns MT2. The description is as §2. It is filed as cell-based. The conditions noted are these: mt2, 72 h. The gist of the method:
as §3

The subject of data set [12] is Human immunodeficiency virus 1. Kind of data set: Antiviral activity against Human immunodeficiency virus 1 3B infected in human MT2 cells assessed as survival of virus infected cells at 0.1 nM after 72 to 96 hrs by MTT assay. It is filed as functional. The gist of the method: as §1
A short description of data set [13]: (§4) Cytotoxicity against human MT2 cells after 96 hrs by MTT assay. It is filed as cell-based. The conditions noted are these: MT2 cells. The gist of the method: as §3
Data set [14] concerns MT2. The description is as §4. It is filed as cell-based. The conditions noted are these: mt2, 96 h. Summed up:
as §3

Data set [15] relates to Human immunodeficiency virus 1. The data set is described as follows: Antiviral activity against Human immunodeficiency virus 1 3B infected in human MT2 cells assessed as survival of virus infected cells at 0.00001 nM after 72 to 96 hrs by MTT assay. It is filed as functional. Summed up:
as §1

A short description of data set [16]: (§5) Cytotoxicity against human MT2 cells assessed as maximum non-toxic concentration after 72 hrs by MTT assay. It is filed as cell-based. The conditions noted are these: MT2 cells, read-out: MNCC. The gist of the method: as §3
The test system of data set [17] is MT2. The data set is described as §5. It is filed as cell-based. The conditions noted are these: mt2, 72 h. Summed up: as §3
Data set [18] relates to Human immunodeficiency virus 1. The data set is described as follows: Antiviral activity against Human immunodeficiency virus 1 3B infected in human MT2 cells assessed as inhibition of reverse transcriptase activity at 0.00001 nM after 72 to 96 hrs by MTT assay relative to untreated control. It is filed as functional. Further details: scale not given: the % may be the effect or the level left.

In data set [19] the test system is Human immunodeficiency virus 1. Kind of data set: Antiviral activity against Human immunodeficiency virus 1 3B infected in human MT2 cells assessed as inhibition of reverse transcriptase activity at 0.1 nM after 72 to 96 hrs by MTT assay relative to untreated control. It is filed as functional. Also noted: scale not given: the % may be the effect or the level left.

Data set [20] in a line: (§6) Cytotoxicity against human MT2 cells assessed as maximum non-toxic concentration after 96 hrs by MTT assay. It is filed as cell-based. The settings on record: MT2 cells, read-out: MNCC. Summed up:
as §3

The test system of data set [21] is MT2. The description is as §6. It is filed as cell-based. The settings on record: mt2, 96 h. Summed up:
as §3

The subject of data set [22] is Human immunodeficiency virus 1. Kind of data set: Antiviral activity against Human immunodeficiency virus 1 3B infected in human MT2 cells assessed as survival of virus infected cells at 0.0001 nM after 72 to 96 hrs by MTT assay. It is filed as functional. Summed up:
as §1

Data set [23] is described as follows: Ratio of CC50 for human MT2 cells after 96 hrs to CC50 for human MT2 cells after 72 hrs. It is filed as cell-based.
Data set [24] deals with Human immunodeficiency virus 1. The data set is described as follows: Antiviral activity against Human immunodeficiency virus 1 3B infected in human MT2 cells assessed as survival of virus infected cells at 5 nM after 72 to 96 hrs by MTT assay. It is filed as functional. Summed up:
as §1

For data set [25], the system named is Human immunodeficiency virus 1. Kind of data set: Antiviral activity against Human immunodeficiency virus 1 3B infected in human MT2 cells assessed as inhibition of reverse transcriptase activity at 5 nM after 72 to 96 hrs by MTT assay relative to untreated control. Also noted: scale not given: the % may be the effect or the level left. It is filed as functional.

For data set [26], the system named is MT2. The data set is described as follows: Ratio of MNC for human MT2 cells after 96 hrs to MNC for human MT2 cells after 72 hrs. It is filed as ADME, cell-based.
The test system of data set [27] is Human immunodeficiency virus 1. The data set is described as follows: Antiviral activity against Human immunodeficiency virus 1 3B infected in human MT2 cells assessed as survival of virus infected cells at 10 nM after 72 to 96 hrs by MTT assay. It is filed as functional. Summed up: as §1
In data set [28] the test system is Human immunodeficiency virus 1. Kind of data set: Antiviral activity against Human immunodeficiency virus 1 3B infected in human MT2 cells assessed as inhibition of reverse transcriptase activity at 10 nM after 72 to 96 hrs by MTT assay relative to untreated control. It is filed as functional. Further details: scale not given: the % may be the effect or the level left.

T1 sequence (Q9YQ12 whole entry): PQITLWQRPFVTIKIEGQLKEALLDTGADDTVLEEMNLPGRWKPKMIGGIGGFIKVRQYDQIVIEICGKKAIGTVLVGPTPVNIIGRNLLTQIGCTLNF

In data set [1], `Cc1cccc(C)c1OCC(=O)N[C@@H](Cc1ccccc1)[C@H](O)[C@@H](O)[C@@H]1CCCCN1C(=O)COc1c(C)cccc1C` gave a concentration for half-maximal inhibition (IC50) of 0.175 µM.
In turn, `Cc1cccc(C)c1OCC(=O)N[C@@H](Cc1ccccc1)[C@@H](O)[C@H](O)[C@H]1CCCN1C(=O)COc1c(C)cccc1C` yielded an IC50 in data set [1] of 3.3 µM.
In [1], `CC[C@H](NC(=O)COc1ccccc1C)[C@H](O)[C@@H](O)[C@@H]1CCCN1C(=O)COc1ccccc1C` showed an IC50 of 0.655 µM.
In data set [1], `CC(=O)N[C@@H](Cc1c[nH]c2ccccc12)C(=O)N[C@H](C(=O)N[C@@H](Cc1ccccc1)[C@H](O)[C@@H](O)[C@H](Cc1ccccc1)NC(=O)[C@@H](NC(=O)[C@H](Cc1c[nH]c2ccccc12)NC(C)=O)C(C)C)C(C)C` yielded a half-maximal inhibitory concentration (IC50) of 0.006 µM.
With `Cc1cccc(C)c1OCC(=O)N[C@@H](Cc1ccccc1)[C@H](O)[C@@H](O)[C@@H]1CCCN1C(=O)COc1ccccc1`, inhibition in [1] was half-maximal at 0.085 µM (IC50).
`CC(=O)N[C@@H](Cc1c[nH]c2ccccc12)C(=O)N[C@H](C(=O)N1CCC[C@H]1[C@H](O)[C@@H](O)[C@H](Cc1ccccc1)NC(=O)COc1c(C)cccc1C)C(C)C`: in data set [1], inhibition was half-maximal at 0.075 µM (IC50).
Turning to `Cc1cccc(C)c1OCC(=O)N[C@@H](Cc1ccccc1)[C@H](O)[C@@H](O)[C@@H]1CCCN1C(=O)COc1c(C)cccc1C`, the survival at 1 pM in data set [2] was determined as 80%. Also, the Activity is recorded as 26% in [3]; 28% in [4]; 25% in data set [5]; 26% in data set [6]; “Dose-dependent effect” in data set [11]; “Dose-dependent effect” in data set [14]. Further, the Activity entry in data set [17] is “Dose-dependent effect”; in [18], 29%; in [19] it was 24%; in data set [21] it was “Dose-dependent effect”. Also, the survival at 1 fM in [7] was above 90%. Further, the half-maximal inhibitory concentration (IC50) is 0.0015 nM in [8] and 0.0096 µM in data set [1]. In data set [9], the survival at 1e-10 µM was above 90%. Moreover, in data set [10], the CC50 at 72 h was 300 µM. The survival at 0.0001 µM in [12] turned out to be 78%. In data set [13], this compound came in with a CC50 at 96 h of 1000 µM. For the same compound, the survival at 10 fM in data set [15] stood at 90%. Further, in [16], the MNTC at 72 h is 0.1 nM. The MNTC at 96 h in [20] is 0.1 nM. In addition, in [22], the survival at 100 fM turned out to be 87%.
Take `Cc1cccc(C)c1OCC(=O)N1CCC[C@H]1[C@H](O)[C@@H](O)[C@@H]1CCCN1C(=O)COc1c(C)cccc1C`: the IC50 in data set [1] was 290 µM.
In turn, `CC(=O)c1ccc(OCC(=O)N[C@@H](Cc2ccccc2)[C@H](O)[C@@H](O)[C@@H]2CCCN2C(=O)COc2ccc(C(C)=O)cc2)cc1` gave an IC50 in data set [1] of 116 µM.
On to `CC[C@H](C)[C@H](NC(=O)[C@@H](NC(C)=O)C(C)C)C(=O)N1CCC[C@H]1[C@H](O)[C@@H](O)[C@H](Cc1ccccc1)NC(=O)[C@H](CC(N)=O)NC(=O)[C@H](CC(C)C)NC(=O)[C@H](CO)NC(C)=O`, for which, in data set [1], the IC50 stood at 0.0006 µM.
As to `O=C(COc1ccccc1)N[C@@H](Cc1ccccc1)[C@H](O)[C@@H](O)[C@@H]1CCCN1C(=O)COc1ccccc1`, the IC50 in data set [1] was 0.614 µM.
Take `CC(=O)N[C@@H](Cc1c[nH]c2ccccc12)C(=O)N[C@H](C(=O)N[C@@H](Cc1ccccc1)[C@H](O)[C@@H](O)[C@@H]1CCCN1C(=O)[C@@H](NC(=O)[C@H](Cc1c[nH]c2ccccc12)NC(C)=O)C(C)C)C(C)C`: the selectivity ratio in data set [23] was 5000. For the same compound, the concentration for half-maximal inhibition (IC50) is 5 nM in data set [8] and below 0.0006 µM in data set [1]. For the same compound, in data set [10], the CC50 at 72 h was 2500 µM. Further, the Activity result in data set [11] is listed as “Dose-dependent effect”; in [14], “Dose-dependent effect”; in data set [25], 50%; in data set [17], “Dose-dependent effect”; in data set [21], “Dose-dependent effect”; in [28], 24%. Besides, the survival at 0.005 µM in data set [24] is above 90%. Moreover, it took 0.5 µM to reach half-maximal cytotoxicity in data set [13] (CC50 at 96 h). In addition, in [26], the Ratio was determined as 33. The MNTC at 72 h in data set [16] was determined as 10 nM. In addition, the MNTC at 96 h in data set [20] is 0.3 nM. Also, the survival at 0.01 µM in [27] was above 90%.
For the compound `Cc1cccc(C)c1OCC(=O)N[C@@H](Cc1ccccc1)[C@H](O)[C@@H](O)[C@H](Cc1ccccc1)NC(=O)COc1c(C)cccc1C`, the IC50 in data set [1] is 0.028 µM.
`CC(=O)N[C@@H](Cc1c[nH]c2ccccc12)C(=O)N[C@H](C(=O)N[C@@H](Cc1ccccc1)[C@H](O)[C@@H](O)[C@@H]1CCCCN1C(=O)[C@@H](NC(=O)[C@H](Cc1c[nH]c2ccccc12)NC(C)=O)C(C)C)C(C)C` returned an IC50 in data set [1] of 0.0018 µM.
